The text below walks through data of ChEMBL document CHEMBL1134542, “Experimental precedent for the need to involve the primary hydration layer of DNA in lead drug design” (J Med Chem, 2001).

What all share (format): nucleic-acid assay
The subject of assay [1] is Nucleic Acid. The assay can be described thus: Association constant for binding to AATT duplex. The essentials:
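Fluorometric equilibrium titration at 20 °C in 50 mM Tris, 100 mM NaCl, pH 7.5. The fluorescence increase was fitted to the quadratic binding equation, with dilution corrected.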

In assay [2] the test system is Nucleic Acid. Description: Association constant for binding to AATT 28-mer AATT hairpin. In a few lines:
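Fluorometric equilibrium titration at 20 °C in 50 mM Tris, 100 mM NaCl, pH 7.5. A fixed 0.7-1.6 nM dye in a silanized quartz cuvette was titrated with excess 28-mer T4-looped AATT hairpin (3.54 μM stock). The rise in fluorescence was fitted to the quadratic binding equation, with dilution taken into account. Above about 4 × 10^9 M^-1, dye concentration was an extra fitting parameter.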

Assay [3] has as its system Nucleic Acid. The assay can be described thus: Kinetically Defined Association Constant for 28-mer AATT hairpin. The essentials:
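Stopped-flow fluorescence at 20 °C, pH 7.5 (50 mM Tris, 0.1 M NaCl). 2 nM dye was mixed with excess 28-mer AATT hairpin, with excitation at 366 nm and emission through a 418 nm cutoff filter. Inverse time constants from monoexponential traces versus concentration gave kon. koff came from dissociation with excess poly[d(A-5BrU)]. Kkin = kon/koff.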

`CN1CCN(c2ccc3[nH]c(-c4ccc5[nH]c(-c6ccc(O)cc6)nc5c4)nc3c2)CC1`: the figures for the Ka in the assay with Nucleic Acid [1] and in the assay with Nucleic Acid [2] were 4.1e-08 M⁻¹ and 5.2e-08 M⁻¹, respectively. For the same molecule, the Kkin in the assay on Nucleic Acid [3] worked out at 5.9e-08 M⁻¹.
